Broadly, the inhibition is the relative decrease from the control value, in per cent. Broadly, the IC50 is the point on the concentration scale where inhibition reaches its midpoint. In general, Ki refers to a dissociation constant, usually derived from enzyme kinetics or from competition with a known ligand. A lower Ki goes with higher affinity.

Experimental findings from ChEMBL document CHEMBL4342528, “Discovery of a First-in-Class Protein Arginine Methyltransferase 6 (PRMT6) Covalent Inhibitor” (J Med Chem, 2020) are described below.

Active and inactive are the calls of the source. The calls are words filed in the database; no cut-off is given here.

In series [1] the target is T1, Protein arginine N-methyltransferase 3 (Homo sapiens, UniProt O60678). The series can be described thus: Covalent binding affinity to human PRMT3 assessed as covalent adduct. formation at 300 uM pre-incubated for 1 hr by mass spectrometry. The method in brief: (§1)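 PRMT protein at 15 μM was incubated 1 h at room temperature with a 20-fold molar excess of inhibitor (300 μM). The reaction was quenched with 0.1% aqueous TFA, separated by HPLC (5–95% acetonitrile in water) and analysed by ESI time-of-flight LC/MS for protein–ligand adduct mass.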
Target sequence in this assay (O60678 2-531 limits assumed): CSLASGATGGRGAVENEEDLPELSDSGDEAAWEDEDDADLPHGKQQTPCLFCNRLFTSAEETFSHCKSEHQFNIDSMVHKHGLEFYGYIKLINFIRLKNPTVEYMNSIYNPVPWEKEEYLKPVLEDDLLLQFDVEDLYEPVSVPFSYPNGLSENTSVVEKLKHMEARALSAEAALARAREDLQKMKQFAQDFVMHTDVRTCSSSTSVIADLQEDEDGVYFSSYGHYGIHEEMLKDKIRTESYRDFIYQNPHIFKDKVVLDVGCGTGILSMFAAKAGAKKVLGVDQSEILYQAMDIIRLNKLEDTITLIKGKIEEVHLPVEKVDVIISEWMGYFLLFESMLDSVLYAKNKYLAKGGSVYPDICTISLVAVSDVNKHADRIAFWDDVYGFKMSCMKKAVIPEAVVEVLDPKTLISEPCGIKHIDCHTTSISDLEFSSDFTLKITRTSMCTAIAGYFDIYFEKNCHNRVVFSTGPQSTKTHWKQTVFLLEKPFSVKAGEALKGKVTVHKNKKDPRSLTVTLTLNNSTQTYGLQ

Series [2] addresses T2, Histone-arginine methyltransferase CARM1 (Homo sapiens) (UniProt Q86X55).
T2 sequence (whole entry): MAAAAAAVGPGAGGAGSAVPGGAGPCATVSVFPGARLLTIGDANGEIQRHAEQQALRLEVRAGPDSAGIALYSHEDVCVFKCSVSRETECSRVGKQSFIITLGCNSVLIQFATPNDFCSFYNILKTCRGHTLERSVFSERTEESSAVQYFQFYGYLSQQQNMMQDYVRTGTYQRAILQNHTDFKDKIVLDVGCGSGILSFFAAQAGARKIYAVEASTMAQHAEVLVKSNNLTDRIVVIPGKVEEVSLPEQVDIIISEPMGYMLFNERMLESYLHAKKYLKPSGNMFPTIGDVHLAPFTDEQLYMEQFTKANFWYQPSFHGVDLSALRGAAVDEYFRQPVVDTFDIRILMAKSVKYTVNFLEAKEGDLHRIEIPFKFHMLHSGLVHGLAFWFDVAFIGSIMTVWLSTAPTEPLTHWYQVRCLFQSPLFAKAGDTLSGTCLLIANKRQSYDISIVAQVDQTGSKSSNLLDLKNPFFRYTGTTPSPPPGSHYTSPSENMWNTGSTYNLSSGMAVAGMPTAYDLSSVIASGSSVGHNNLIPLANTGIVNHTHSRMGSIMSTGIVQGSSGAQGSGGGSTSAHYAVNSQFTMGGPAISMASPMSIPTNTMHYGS
The series can be described thus: Inhibition of PRMT4 (unknown origin) assessed as reduction in incorporation of [3H]-labeled methyl group into biotinylated substrate using [3H-SAM] at 50 uM incubated for 1 hr by scintillation proximity assay relative to control. A digest of the protocol: (§2)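 Panel of 33 methyltransferases (22 PKMTs, 3 DNMTs, 8 PRMTs), each tested at 10 and 50 μM compound. Activity was read as ³H-methyl transfer from ³H-SAM in a radiometric assay done as previously described.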

For series [3], the target named is Protein arginine N-methyltransferase 5 (Homo sapiens) (UniProt O14744). The series can be described thus: Inhibition of PRMT5 (unknown origin) assessed as reduction in incorporation of [3H]-labeled methyl group into biotinylated substrate using [3H-SAM] at 10 uM incubated for 1 hr by scintillation proximity assay. The method in brief:
as §2
For orientation: SPA uses beads or plates that emit light when radiolabelled molecules are held near them.

Series [4] deals with Histone-lysine N-methyltransferase SUV39H2 (Homo sapiens) (UniProt Q9H5I1). The series can be described thus: Inhibition of SUV39H2 (unknown origin) assessed as reduction in incorporation of [3H]-labeled methyl group into biotinylated substrate using [3H-SAM] at 10 uM incubated for 1 hr by scintillation proximity assay.
Sequence of Histone-lysine N-methyltransferase SUV39H2 (Homo sapiens) (Q9H5I1 whole entry): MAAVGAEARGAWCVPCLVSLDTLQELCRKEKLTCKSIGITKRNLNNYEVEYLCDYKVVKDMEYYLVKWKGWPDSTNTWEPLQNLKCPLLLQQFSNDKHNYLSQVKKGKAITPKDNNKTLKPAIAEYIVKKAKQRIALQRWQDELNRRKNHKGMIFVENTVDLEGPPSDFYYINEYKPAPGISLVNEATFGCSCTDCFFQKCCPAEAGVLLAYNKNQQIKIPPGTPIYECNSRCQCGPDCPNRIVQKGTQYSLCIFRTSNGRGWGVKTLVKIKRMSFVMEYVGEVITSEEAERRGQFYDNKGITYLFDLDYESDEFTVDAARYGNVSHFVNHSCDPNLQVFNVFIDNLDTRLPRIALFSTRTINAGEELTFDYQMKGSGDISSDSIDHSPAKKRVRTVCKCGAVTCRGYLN
The target of series [5] is Histone-lysine N-methyltransferase KMT5C (Homo sapiens) (UniProt Q86Y97). The series can be described thus: Inhibition of SUV420H2 (unknown origin) assessed as reduction in incorporation of [3H]-labeled methyl group into biotinylated substrate using [3H-SAM] at 10 uM incubated for 1 hr by scintillation proximity assay.
Sequence of Histone-lysine N-methyltransferase KMT5C (Homo sapiens) (Q86Y97 whole entry, looked up): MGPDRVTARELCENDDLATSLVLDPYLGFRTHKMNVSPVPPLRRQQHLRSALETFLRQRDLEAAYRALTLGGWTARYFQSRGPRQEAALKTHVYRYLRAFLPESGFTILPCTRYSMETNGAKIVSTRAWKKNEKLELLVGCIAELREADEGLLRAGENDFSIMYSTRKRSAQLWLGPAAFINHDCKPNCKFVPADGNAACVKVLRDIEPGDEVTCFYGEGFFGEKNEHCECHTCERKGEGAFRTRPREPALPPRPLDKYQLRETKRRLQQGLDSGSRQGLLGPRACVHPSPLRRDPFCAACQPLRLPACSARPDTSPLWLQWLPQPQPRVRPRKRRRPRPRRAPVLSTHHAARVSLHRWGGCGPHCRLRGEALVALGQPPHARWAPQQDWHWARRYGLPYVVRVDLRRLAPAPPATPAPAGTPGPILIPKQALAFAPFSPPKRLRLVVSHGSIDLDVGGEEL
Series [6] deals with Protein arginine N-methyltransferase 7 (Homo sapiens) (UniProt Q9NVM4). The series can be described thus: Inhibition of PRMT7 (unknown origin) assessed as reduction in incorporation of [3H]-labeled methyl group into biotinylated substrate using [3H-SAM] at 10 uM incubated for 1 hr by scintillation proximity assay. A digest of the protocol:
as §2

In series [7] the target is Histone-lysine N-methyltransferase SUV39H1 (Homo sapiens) (UniProt O43463). The series can be described thus: Inhibition of SUV39H1 (unknown origin) assessed as reduction in incorporation of [3H]-labeled methyl group into biotinylated substrate using [3H-SAM] at 50 uM incubated for 1 hr by scintillation proximity assay relative to control. The method in brief: as §2
Sequence of Histone-lysine N-methyltransferase SUV39H1 (Homo sapiens) (O43463 whole entry): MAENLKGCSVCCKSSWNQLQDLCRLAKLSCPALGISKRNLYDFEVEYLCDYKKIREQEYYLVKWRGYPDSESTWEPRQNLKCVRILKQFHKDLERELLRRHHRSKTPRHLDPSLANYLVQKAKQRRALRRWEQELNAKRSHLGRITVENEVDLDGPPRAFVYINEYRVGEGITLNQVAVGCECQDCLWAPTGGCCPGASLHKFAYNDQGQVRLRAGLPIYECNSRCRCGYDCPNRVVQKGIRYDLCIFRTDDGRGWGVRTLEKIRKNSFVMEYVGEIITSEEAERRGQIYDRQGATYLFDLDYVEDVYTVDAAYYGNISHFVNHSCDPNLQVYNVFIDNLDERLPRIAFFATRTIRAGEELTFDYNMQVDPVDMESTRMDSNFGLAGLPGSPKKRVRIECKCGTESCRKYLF
Series [8] has as its target Protein arginine N-methyltransferase 1 (Homo sapiens, UniProt Q99873). The series can be described thus: Covalent binding affinity to human PRMT1 assessed as covalent adduct. formation at 300 uM pre-incubated for 1 hr by mass spectrometry. A digest of the protocol:
as §1

For series [9], the target named is DNMT3B-DNMT3L complex (Homo sapiens) (UniProt Q9UBC3+Q9UJW3). The series can be described thus: Inhibition of DNMT3B/3L (unknown origin) at 10 uM using un-biotinylated Poly(2'-deoxyinosinic-2'-deoxycytidylic acid) substrate using [3H-SAM] incubated for 1 hr by scintillation proximity assay. The class given is protein-complex assay. A digest of the protocol: as §2
Sequence of DNMT3B-DNMT3L complex (Homo sapiens) (Q9UJW3 whole entry, looked up, other chains not shown): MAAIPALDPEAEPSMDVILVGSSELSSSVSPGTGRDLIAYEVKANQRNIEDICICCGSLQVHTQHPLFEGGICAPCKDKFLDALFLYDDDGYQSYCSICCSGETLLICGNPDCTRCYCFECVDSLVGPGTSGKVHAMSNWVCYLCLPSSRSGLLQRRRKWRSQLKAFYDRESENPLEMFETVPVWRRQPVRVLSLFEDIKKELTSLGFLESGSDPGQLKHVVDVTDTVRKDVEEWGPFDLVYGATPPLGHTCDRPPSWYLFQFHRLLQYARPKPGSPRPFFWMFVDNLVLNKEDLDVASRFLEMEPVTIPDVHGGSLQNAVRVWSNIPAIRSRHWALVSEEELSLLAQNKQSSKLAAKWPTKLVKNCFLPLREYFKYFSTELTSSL

For series [10], the target named is Histone-lysine N-methyltransferase 2A (Homo sapiens) (UniProt Q03164). The series can be described thus: Inhibition of MLL1 (unknown origin) assessed as reduction in incorporation of [3H]-labeled methyl group into biotinylated substrate using [3H-SAM] at 10 uM incubated for 1 hr by scintillation proximity assay. The method in brief:
as §2

Series [11] addresses T1, Protein arginine N-methyltransferase 3. The series can be described thus: Inhibition of human PRMT3 using [3H]SAM as donor and [3H]methylated biotin-labeled peptide as substrate by scintillation proximity assay. The method in brief:
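Compound titrated into the reaction; 1 h enzyme–compound preincubation stated for PRMT6. Methylated peptide captured on streptavidin/scintillant-coated plates and counted (cpm). IC50 from concentration–response, triplicate, mean ± SD.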
Target sequence in this assay (O60678 whole entry): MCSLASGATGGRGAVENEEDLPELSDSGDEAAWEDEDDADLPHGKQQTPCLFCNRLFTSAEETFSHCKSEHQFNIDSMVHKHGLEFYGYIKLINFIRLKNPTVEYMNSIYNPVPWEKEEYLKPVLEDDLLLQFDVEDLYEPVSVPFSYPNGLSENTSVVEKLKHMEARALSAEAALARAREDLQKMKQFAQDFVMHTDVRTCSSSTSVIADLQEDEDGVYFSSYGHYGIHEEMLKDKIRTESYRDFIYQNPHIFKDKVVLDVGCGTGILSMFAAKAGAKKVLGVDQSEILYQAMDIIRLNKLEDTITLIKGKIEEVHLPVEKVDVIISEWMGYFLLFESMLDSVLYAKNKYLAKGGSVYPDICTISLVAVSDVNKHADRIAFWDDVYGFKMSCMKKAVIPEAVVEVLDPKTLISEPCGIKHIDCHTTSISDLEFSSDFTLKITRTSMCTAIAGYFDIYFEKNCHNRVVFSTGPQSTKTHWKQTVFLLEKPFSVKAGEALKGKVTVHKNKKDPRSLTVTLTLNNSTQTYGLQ

Series [12] has as its target T3, Protein arginine N-methyltransferase 6 (Homo sapiens, UniProt Q96LA8). The series can be described thus: Inhibition of Flag-tagged PRMT6 (unknown origin) expressed in HEK293 cells incubated for 20 hrs assessed as reduction in H3R2me2a levels. The class given is cell-based.
In series [13] the target is T3, Protein arginine N-methyltransferase 6. The series can be described thus: Inhibition of human PRMT6 pre-incubated for 1 to 30 mins using [3H]SAM as donor and [3H]methylated biotin-labeled peptide as substrate by scintillation proximity assay.
Series [14] concerns the target DNA (cytosine-5)-methyltransferase 1 (Homo sapiens) (UniProt P26358). The series can be described thus: Inhibition of DNMT1 (unknown origin) at 10 uM using double-stranded DNA substrate using [3H-SAM] incubated for 1 hr by scintillation proximity assay. The method in brief:
as §2

For a further series, the system named is MCF7. The series can be described thus: Toxicity in human MCF7 cells assessed as reduction in cell viability up to 20 uM incubated for 3 days by CCK8 assay. The class given is cell-based. As to conditions: mcf7, 72 h. The method in brief: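 Cells seeded 1×10^4 per well in triplicate, treated after 24 h with serial dilutions from 20 μM for 3 days; CCK-8 (WST-8) added, 4 h at 37 °C, absorbance at 450 nm; mean ± SD of three replicate experiments.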

The species named for the next series is Homo sapiens. The series can be described thus: Selectivity index, ratio of IC50 for human PRMT4 to IC50 for human PRMT6.
For series [15], the target named is T1, Protein arginine N-methyltransferase 3. The series can be described thus: Inhibition of PRMT3 (unknown origin) expressed in HEK293T cells were co-transfected with GFP-tagged histone H4 peptide assessed as reduction in H4R3 arginine asymmetric dimethylation at 0.2 to 20 uM incubated for 20 hrs. Type of series: cell-based.
Target sequence in this assay (O60678 2-531 limits assumed): as the sequence (O60678 2-531 limits assumed) above
Series [16] concerns the target Histone-lysine N-methyltransferase KMT5B (Homo sapiens) (UniProt Q4FZB7). The series can be described thus: Inhibition of SUV420H1 (unknown origin) assessed as reduction in incorporation of [3H]-labeled methyl group into biotinylated substrate using [3H-SAM] at 10 uM incubated for 1 hr by scintillation proximity assay.

Sequence of DNA (cytosine-5)-methyltransferase 1 (Homo sapiens) (P26358 whole entry): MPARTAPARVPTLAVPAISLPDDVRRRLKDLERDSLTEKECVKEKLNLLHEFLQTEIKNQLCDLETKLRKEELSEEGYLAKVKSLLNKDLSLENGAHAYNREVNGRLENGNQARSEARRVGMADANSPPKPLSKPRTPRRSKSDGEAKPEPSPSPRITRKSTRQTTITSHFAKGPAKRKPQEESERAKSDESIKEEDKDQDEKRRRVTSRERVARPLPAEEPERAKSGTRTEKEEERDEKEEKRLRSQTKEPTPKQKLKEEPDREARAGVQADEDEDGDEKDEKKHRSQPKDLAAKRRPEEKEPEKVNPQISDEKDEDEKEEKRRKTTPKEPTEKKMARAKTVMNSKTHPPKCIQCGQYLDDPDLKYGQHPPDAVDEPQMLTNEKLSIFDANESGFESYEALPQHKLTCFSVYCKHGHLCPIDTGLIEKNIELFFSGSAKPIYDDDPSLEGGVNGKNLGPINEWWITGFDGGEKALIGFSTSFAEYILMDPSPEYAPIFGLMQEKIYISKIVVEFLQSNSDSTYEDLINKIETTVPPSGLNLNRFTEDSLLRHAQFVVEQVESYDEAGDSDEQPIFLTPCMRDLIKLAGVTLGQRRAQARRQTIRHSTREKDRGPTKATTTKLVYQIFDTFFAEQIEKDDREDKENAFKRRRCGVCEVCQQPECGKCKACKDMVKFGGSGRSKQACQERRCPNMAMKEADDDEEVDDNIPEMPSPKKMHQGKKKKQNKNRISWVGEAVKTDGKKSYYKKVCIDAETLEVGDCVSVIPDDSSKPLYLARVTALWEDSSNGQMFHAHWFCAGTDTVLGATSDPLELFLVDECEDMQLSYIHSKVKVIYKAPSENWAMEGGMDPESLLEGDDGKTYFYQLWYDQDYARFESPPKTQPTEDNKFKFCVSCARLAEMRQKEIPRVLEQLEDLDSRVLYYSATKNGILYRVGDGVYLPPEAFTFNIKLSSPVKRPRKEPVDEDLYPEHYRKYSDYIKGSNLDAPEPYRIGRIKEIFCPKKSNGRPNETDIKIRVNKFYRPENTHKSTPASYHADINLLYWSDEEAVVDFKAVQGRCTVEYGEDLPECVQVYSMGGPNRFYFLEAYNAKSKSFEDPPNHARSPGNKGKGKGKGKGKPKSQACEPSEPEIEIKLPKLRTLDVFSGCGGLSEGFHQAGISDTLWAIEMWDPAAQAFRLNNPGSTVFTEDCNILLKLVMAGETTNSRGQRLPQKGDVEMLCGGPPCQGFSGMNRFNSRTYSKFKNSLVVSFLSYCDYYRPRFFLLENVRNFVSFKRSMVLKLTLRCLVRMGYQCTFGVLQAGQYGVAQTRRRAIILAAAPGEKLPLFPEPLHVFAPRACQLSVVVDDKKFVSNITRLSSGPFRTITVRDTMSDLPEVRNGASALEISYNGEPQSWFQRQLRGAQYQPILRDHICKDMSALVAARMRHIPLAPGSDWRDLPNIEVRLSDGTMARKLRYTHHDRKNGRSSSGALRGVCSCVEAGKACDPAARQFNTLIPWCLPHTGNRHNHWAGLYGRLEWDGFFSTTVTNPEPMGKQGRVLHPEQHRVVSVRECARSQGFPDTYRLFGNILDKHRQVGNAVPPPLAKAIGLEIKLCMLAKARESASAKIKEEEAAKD
Sequence of Protein arginine N-methyltransferase 1 (Q99873 whole entry, looked up): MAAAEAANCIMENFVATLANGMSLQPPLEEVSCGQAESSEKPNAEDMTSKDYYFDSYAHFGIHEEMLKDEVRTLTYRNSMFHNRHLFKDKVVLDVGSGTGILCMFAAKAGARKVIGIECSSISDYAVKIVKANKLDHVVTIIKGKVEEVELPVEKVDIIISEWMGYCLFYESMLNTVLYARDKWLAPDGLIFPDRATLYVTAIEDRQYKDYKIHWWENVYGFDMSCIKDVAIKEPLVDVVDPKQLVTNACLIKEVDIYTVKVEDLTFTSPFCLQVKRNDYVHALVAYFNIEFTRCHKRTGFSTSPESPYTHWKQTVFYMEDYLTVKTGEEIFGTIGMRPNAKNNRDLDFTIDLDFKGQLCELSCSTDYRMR

As to `C=CC(=O)Nc1cccc(-c2c[nH]cc2CN(C)CCN)c1`, the outcome in series [1] and in [8] was inactive. The inhibition in series [2] was greater than 50%; in [7], greater than 50%; in series [12] it was “Dose-dependent effect”. Further, the inhibition result in series [3], in [4], in [5], in series [6], in series [9] and in series [10] was “inactive” each time. Also, the inhibition result in series [14], in series [15] and in series [16] was “inactive” throughout. For the same compound, the IC50 in series [11] was 3000 nM; in [12] it was 1300 nM. For the same compound, in [13], affinity was put at a Ki of 16 nM. In series [13], this compound returned a Kinact of 0.08 min⁻¹. In addition, the Activity result with MCF7 is “Non-Toxic”. The Ratio IC50 in the series listed under Homo sapiens is 27.
